Results as given in ChEMBL document CHEMBL4513216, “Probing the Open Global Health Chemical Diversity Library for Multistage-Active Starting Points for Next-Generation Antimalarials” (ACS Infect Dis, 2020).

Assay: Toxicity liver stage against HepG2, at 10uM
Type: cell-based
Set-up: test concentration 10 uM, cell line HepG2-A16-CD81EGFP
Conditions: human, HepG2-A16-CD81EGFP cells; read-out: INHIBITION
Summary of the method: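 Uninfected HepG2-A16-CD81EGFP cells, 3 × 10^3 per well, 1536-well, plated on prespotted compound at 10 μM final, parasite-free screening media added to match infected plates; puromycin 10 μM positive, DMSO 0.5% negative; run in parallel with 48 h PbLuc assay at 37 °C, 5% CO2; viability by CellTiter-Glo luminescence, normalized to controls.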

Row | Compound | cytotoxicity at 10 µM
1 | COCCCNS(=O)(=O)c1ccc(N2CCCCS2(=O)=O)cc1 | 0.308%
2 | CN(C)C(=O)c1cccc(CNc2ccc(C#N)cn2)c1 | -4.73%
3 | CCN(CC)CCNC(=O)c1ccc(-n2ccc3ccccc32)s1 | 8.01%
4 | COc1cccc(C(=O)NCC(c2cccn2C)N2CCCC2)c1OC (centres undefined) | -2.4%
5 | O=S(=O)(NCC(O)c1ccc(C(F)(F)F)cc1)C1CC1 (centres undefined) | -6.9%
6 | COCC1c2nnn(CC3CC3)c2CCN1C(=O)c1sccc1C (centres undefined) | -147%
7 | CC(C)c1cccc(NC(=O)Cn2c(=O)n(C)c(=O)c3sccc32)c1 | 42%
8 | COC(=O)c1cccc(C(=O)N2CCN(c3cccc(C)c3C)CC2)n1 | 79.9%
9 | CC(C(=O)NN1CCOCC1)n1nc(C(F)(F)F)c(Cl)c1C1CC1 (centres undefined) | -0.37%
10 | CCN1CCN(C(=O)c2cc(NC(=O)c3ccccc3)n(C)n2)CC1 | 8.91%
11 | Cn1nc(C(=O)NC2CC2)cc1NC(=O)C1CC1 | -4.02%
12 | CCc1nccn1CC(=O)Nc1cccc(N2CCCC2)c1 | 17.1%
13 | Fc1ccc(Cc2cccc(C3CCN(C4CCOCC4)CC3)n2)cc1 | 4.3%
14 | Cc1cccnc1CN1CC[C@H](Oc2cccc(F)c2)[C@@](C)(O)C1 | -5.77%
15 | CCn1cc(C(=O)N2CCOC(c3nc(-c4cccs4)no3)C2)cn1 (centres undefined) | 2.91%
16 | CC(=O)N1C[C@@H](c2ccsc2)[C@@H]2CN(Cc3ccccc3Cl)CC[C@@H]21 | 3.16%
17 | O=C(CCC1CCCC1)N1CCC(c2ncc3c(n2)CCNC3)CC1 | -3.91%
18 | Cc1nc(NS(=O)(=O)c2cccc(F)c2C)no1 | 5.3%
19 | Cc1noc(C)c1CN1CCN(Cc2nc(C3CC3)no2)CC1 | 31.4%
20 | Cn1nccc1C1CCN(Cc2ccn(-c3ccccc3)n2)CC1 | 17.3%
21 | COC(=O)CN(C(=O)C(C)c1c(F)cccc1F)c1cccc(C)n1 (centres undefined) | -2.8%
22 | CS(=O)(=O)C1(C(=O)NC2CCc3nccn3C2)CCCC1 (centres undefined) | -14%

Row | Compound | cytotoxicity at 10 µM
23 | O=C(c1cc(-c2ccccc2)nc2onc(C3CC3)c12)N1CC[C@H](O)C1 | -36.7%
24 | Fc1ccc(NCc2ccncc2)c(OC(F)F)c1 | 10.5%
25 | COCCCSc1ccc(NCc2ccc(C)cn2)cc1 | 15.8%
26 | Cc1nc(CNC2CCc3nc(C(C)C)nn3C2)oc1C (centres undefined) | -4.1%
27 | Cc1c(NCc2ccc(C#N)cc2)cccc1S(=O)(=O)NC1CC1 | 20.9%
28 | Cc1cnn(Cc2cc(F)ccc2F)c1NC(=O)C1CCOCC1 | -0.303%
29 | NC(=O)c1ccc(N2CCCCC2)c(NC(=O)c2ccc(F)cc2Cl)c1 | -4.2%
30 | Cc1cc(C)n(C2CN(CC(=O)N(C)Cc3ccsc3)C2)n1 | -0.912%
31 | O=C(c1cccnc1)N1CCCC1C1CCN(Cc2ccccc2)CC1 (centres undefined) | -3.24%
32 | CC(C)(C)c1cnc(CN(Cc2cccnc2)CC2CCCO2)o1 (centres undefined) | 5.82%
33 | CCOC(=O)N1CCN(C(=O)c2sc(-c3ccccc3)nc2C)CC1 | -3.08%
34 | O=S(=O)(NCC1COCCO1)c1ccc(C2CCCCC2)cc1 (centres undefined) | 27.5%
35 | CC(C)c1ccc(C(N)c2cccs2)cc1 (centres undefined) | 15.4%
36 | Cc1cc(C)c(CNC(=O)NCC2Cc3ccccc3O2)c(=O)[nH]1 (centres undefined) | -5.21%
37 | CN1CCC(CN(C)S(=O)(=O)CC2CCCCC2)CC1 | 0.304%
38 | COc1ccc(C(C)NC(=O)N2CCNC(=O)CC2)cc1F (centres undefined) | 13.5%
39 | Cc1ncccc1CNCC1COC2(CCCCC2)O1 (centres undefined) | -149%
40 | c1cncc(-c2nnc(C3(c4ccc5c(c4)OCO5)CCOCC3)o2)c1 | 4.02%
41 | CC(C)CC(NC(=O)CSc1ccc(F)c(Cl)c1)C(=O)O (centres undefined) | -46%
42 | CO[C@H]1CN(C(=O)OC(C)(C)C)CC1NCc1ccco1 (some centres undefined) | -46.9%
43 | O=C(c1ccccc1)N1CCCN(C(=O)c2ncncc2Cl)CC1 | 4.26%
44 | CNC(=O)c1c(C)cccc1NCc1noc(C2CC2)n1 | 29.7%

Row | Compound | cytotoxicity at 10 µM
45 | CN1CCCc2ccc(S(=O)(=O)NC(=O)C3CC=CC3)cc21 | 2.84%
46 | Cn1ccc(NC(=O)NC2CCCN(c3ccccc3Cl)C2=O)n1 (centres undefined) | -49.4%
47 | COc1ccc(CN(C)c2nc3c(cnn3C)c(=O)[nH]2)c(OC)c1 | 58.9%
48 | CC(C)(C)C(=O)c1ccsc1NC(=O)CCNC(=O)c1ccco1 | -52.7%
49 | CN(C)Cc1noc2c1CN(Cc1ccc[nH]1)CC2 | 7.01%
50 | O=C([C@H]1COC[C@H]2CN(C3CCCC3)C[C@H]21)N1CCOCC1 | -105%
51 | CCc1cc(N(C)Cc2ccnc(C)c2)n2nc(C)c(C)c2n1 | 61.6%
52 | Cc1nc(CN2CCN(c3nc4c(s3)c(C)nn4C)CC2)cs1 | 15.6%
53 | Nc1nc2c(c(N3CCN(C(=O)c4cccs4)CC3)n1)CCCC2 | 7.9%
54 | Clc1cc(N2CCN3CCCCC3C2)nc2[nH]ccc12 (centres undefined) | -9.74%
55 | Cc1cc2c(N3CCC(N(C)Cc4cnn(C)c4)CC3)ncnc2s1 | -1.13%
56 | C[C@@H]1CN(C2(C(=O)N3CCSCC3)Cc3ccccc3C2)C[C@H](C)O1 | 0.66%
57 | Oc1cccc(CN2CCN(c3nccc(CCC(F)(F)F)n3)CC2)c1 | -18.7%
58 | O=C(c1coc(COc2cccc3cnccc23)n1)N1CCSCC1 | -77.9%
59 | Cc1ccc2nc(C)cc(C(=O)N3C[C@H]4CCC[C@@]4(CO)C3)c2c1 | 2.53%
60 | Cc1cncc(C(=O)N2C[C@@H](C(=O)O)[C@H](C(C)C)C2)c1 | -4.31%
61 | CCC[C@H]1CN(S(=O)(=O)c2ccc(-c3c(C)noc3C)s2)C[C@@H]1N | 8.4%
62 | c1cc(-c2cscn2)cc(N2CCC(NCCc3cccs3)CC2)c1 | 8.65%
63 | COCCNc1ncnc2c1CCN(C(=O)CC1CCC(=O)N1)CC2 (centres undefined) | 1.15%
64 | Cc1ccc(NCCCNC(=O)C2CCCN(Cc3ccco3)C2)nc1 (centres undefined) | 3.15%
65 | CCn1ccc(C(=O)N2CCCN(Cc3ccccc3F)CC2)cc1=O | 9.47%
66 | Cc1noc(C)c1CN(C)c1ncnc2onc(C)c12 | -20.7%

Row | Compound | cytotoxicity at 10 µM
67 | CN(C)CC(Nc1nc(N)nc2c1CCNCC2)c1ccccc1 (centres undefined) | -2.92%
68 | CC(=O)c1ccc(N2CCCC(CO)(Cc3ccccc3C)C2)nc1 (centres undefined) | 10.1%
69 | Cc1nc2c(c(NCc3nc4ccccc4s3)n1)CCNCC2 | -37.8%
70 | Cc1cc(CC(C)NC(=O)Cc2cc(F)ccc2C)[nH]n1 (centres undefined) | -42.9%
71 | O=C1NCCCC12CCN(Cc1ccc(SC3CCCCC3)o1)C2 (centres undefined) | -3.33%
72 | CC(CN1CCCCCC1)NCc1nncn1C1CCCCC1 (centres undefined) | -5.59%
73 | CCc1cnc(N)nc1NCc1ccc(OC)cc1OC | 14.7%
74 | CCOC(=O)CC(NC(=O)c1cn(Cc2ccccc2F)nn1)C(C)C (centres undefined) | -0.99%
75 | O=C1CN(Cc2cnc3c(-c4ccccc4)cnn3c2)CCCN1 | 3.32%
76 | NCC(=O)N1CCCCC1c1ccc(F)cc1 (centres undefined) | -43.4%
77 | CCC[C@H]1CN(Cc2cc(C#N)n(C)c2C)C[C@@H]1N(C)C | -152%
78 | O=C(c1csnn1)N1CCc2[nH]nc(COc3cccc(Cl)c3)c2C1 | -60%
79 | Nc1cc(N2CCC(c3cc(Cc4ccccc4)n[nH]3)CC2)ccn1 | 24.6%
80 | Cc1nc2ccccc2n1Cc1cc(C(=O)N2C[C@@H](C)O[C@@H](C)C2)no1 | 25.7%
81 | CN1CC2(CCN(CCOCCO)CC2)CC(c2ccccc2)C1=O (centres undefined) | -9.88%
82 | Cc1cnc(C)c(N2CCN(Cc3ccc(C)c(C)c3)CC2)n1 | 6.68%
83 | Cc1ncsc1CN1C[C@H](NC(=O)C2CCOCC2)[C@@H](C(C)C)C1 | 6.67%
84 | Cc1cc(CC2COc3ccccc3C2)cnc1N (centres undefined) | 0.873%
85 | CC(C)(C)c1nccc(C2(c3ccccc3Cl)CCNCC2)n1 | -1.15%
86 | CCCn1cc(-c2ccnc(NC3CCCc4ccccc43)n2)c(C)n1 (centres undefined) | 81.4%
87 | C=Cc1ccc(C(=O)N2CCCC(Nc3ccc(OC)cc3)C2)cc1 (centres undefined) | -12%
88 | CN(C(=O)c1ccccn1)c1nc2c(s1)CCc1c-2cnn1C | 11.7%

Row | Compound | cytotoxicity at 10 µM
89 | Cc1cc(C)c2cc(CNCc3ccccc3)c3nn(C)c(=O)n3c2c1 | -1.47%
90 | CC1CN(C)CCN1C(=O)c1cnn(-c2cccc(Cl)c2)c1 (centres undefined) | -8.68%
91 | c1ccc(CCCN2CCN(c3ccc4nncn4n3)CC2)cc1 | 4.2%
92 | O=C(c1cc(C2CC2)[nH]n1)N1CCN(Cc2ccc(Cl)cc2)CC1 | 37.2%
93 | NC(=O)c1ccc(CNC(=O)Nc2cn[nH]c2)cc1 | -20.4%
94 | Cc1nn(C)c(C)c1C1CCCN1Cc1cccc(OCC(N)=O)c1 (centres undefined) | -0.192%
95 | CCc1nc(CN2CCCN(C(=O)CCc3ccco3)CC2)cs1 | 1.42%
96 | O=C(NCC1CCC2(CCNCC2)CO1)c1cnccn1 (centres undefined) | 9.51%
97 | CCOc1cc(CN[C@@H]2COC[C@H]2Cc2cc(C)no2)ccc1O | 14.8%
98 | COc1ccc(CN2CCCC3(CCN(c4ccsc4)C3=O)C2)cc1 (centres undefined) | 6.92%
99 | CCN(CC)[C@@H]1CN(C(=O)c2ccc(C#N)cc2)[C@@H]2CCCO[C@H]12 | -151%
100 | CN(C)C(=O)CN1CCc2ncnc(NC3CCC3)c2CC1 | -94.4%
101 | Cc1ncccc1NC(=O)[C@H]1C[C@@H]2CCN(Cc3ccsc3)C[C@H]2O1 | -79.1%
102 | CN(C)C(=O)CN1CCC2(CCCN(Cc3cccnc3)C2)C1=O (centres undefined) | -103%
103 | Cc1nc(C2(O)CCCNCC2)sc1CCOc1ccc(Cl)cc1 (centres undefined) | 12.7%
104 | Cc1ccc2c(n1)N(CCN(C)C)CCN(C(=O)c1cccs1)C2 | -69.8%
105 | CN(C)[C@@H]1CCN(C(=O)Cc2cccs2)[C@H]1Cc1ccncc1 | -70.1%
106 | Cn1cccc1C(=O)N1CCC2(CCN2c2ncccn2)C1 (centres undefined) | 10.7%
107 | NC(=O)N1CCc2cc(C(=O)O)c(-c3ccsc3)nc2CC1 | 18.3%
108 | Cc1nc(CN2CCC3(CC2)CCN(C(=O)c2cscn2)C3)cs1 | -71.9%
109 | CCC1=NN2C(=N)C(=Cc3cccn3-c3cccc(Cl)c3)C(=O)N=C2S1 | -5.7%
